We go through five compounds from ChEMBL document CHEMBL3232747, “Potential anti-angiogenesis effects of p-terphenyl compounds from Polyozellus multiplex” (J Nat Prod, 2014).

Test [1] concerns HUVEC. As to the kind of experiment: Growth inhibition of HUVEC by WST-8 assay. The format is functional, cell-based. The conditions noted are these: Homo sapiens. The essentials:
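HUVECs (passages 2–8), 3 × 10^3 cells/well on collagen, adhered 12 h in EGM-2, then 12 h in EGM-2 lacking VEGF and bFGF. VEGF (1 nM) plus compound added for 72 h at 37 °C, 5% CO2. WST-8 added 2 h, absorbance at 450 nm; Ki8751 as positive control.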

Test [2] deals with Vascular endothelial growth factor receptor 2 (Homo sapiens, UniProt P35968). As to the kind of experiment: Inhibition of recombinant human VEGFR2. A digest of the protocol: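 Recombinant VEGFR2 tyrosine kinase activity measured by ELISA using a universal tyrosine kinase assay kit; Ki8751 as positive control.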
In test [3] the test system is HUVEC. As to the kind of experiment: Antiangiogenic activity in HUVEC assessed as inhibition of tubule network formation after 16 hrs by fluorescence microscopic technique. The format is functional, cell-based. The conditions noted are these: Homo sapiens. The essentials: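 HUVECs (passages 2–8) plated at 1.6 × 10^4 cells on polymerized Matrigel with test compound at 2.5, 5, 7.5 or 10 μM; suramin 10 μM as positive control. Incubated 16 h, 37 °C, 5% CO2. Calcein-AM stained, imaged by fluorescence microscopy at 4×, total tubule length quantified.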

Test [4] deals with HUVEC. As to the kind of experiment: Antiinvasive activity in HUVEC by matrigel assay at 2.5 uM after 22 hrs by fluorescence microscopic technique. The conditions noted are these: Homo sapiens. The format is functional, cell-based. A digest of the protocol:
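HUVECs starved 5 h in serum-free EBM-2 with 0.2% BSA, then 1 × 10^5 cells with compound (2.5 or 5 μM) loaded into inserts coated with 0.2 mg/mL Matrigel. Lower chamber: EBM-2, 0.2% BSA, 20 ng/mL VEGF, 1% FBS plus compound. After 22 h at 37 °C, invaded cells calcein-AM labeled, read at 494/517 nm; mean ± SD, n = 3.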

Each structure is given as a SMILES string. Active and inactive are the calls of the source. No cut-off for these calls is given here.

Sequence of Vascular endothelial growth factor receptor 2 (P35968 whole entry): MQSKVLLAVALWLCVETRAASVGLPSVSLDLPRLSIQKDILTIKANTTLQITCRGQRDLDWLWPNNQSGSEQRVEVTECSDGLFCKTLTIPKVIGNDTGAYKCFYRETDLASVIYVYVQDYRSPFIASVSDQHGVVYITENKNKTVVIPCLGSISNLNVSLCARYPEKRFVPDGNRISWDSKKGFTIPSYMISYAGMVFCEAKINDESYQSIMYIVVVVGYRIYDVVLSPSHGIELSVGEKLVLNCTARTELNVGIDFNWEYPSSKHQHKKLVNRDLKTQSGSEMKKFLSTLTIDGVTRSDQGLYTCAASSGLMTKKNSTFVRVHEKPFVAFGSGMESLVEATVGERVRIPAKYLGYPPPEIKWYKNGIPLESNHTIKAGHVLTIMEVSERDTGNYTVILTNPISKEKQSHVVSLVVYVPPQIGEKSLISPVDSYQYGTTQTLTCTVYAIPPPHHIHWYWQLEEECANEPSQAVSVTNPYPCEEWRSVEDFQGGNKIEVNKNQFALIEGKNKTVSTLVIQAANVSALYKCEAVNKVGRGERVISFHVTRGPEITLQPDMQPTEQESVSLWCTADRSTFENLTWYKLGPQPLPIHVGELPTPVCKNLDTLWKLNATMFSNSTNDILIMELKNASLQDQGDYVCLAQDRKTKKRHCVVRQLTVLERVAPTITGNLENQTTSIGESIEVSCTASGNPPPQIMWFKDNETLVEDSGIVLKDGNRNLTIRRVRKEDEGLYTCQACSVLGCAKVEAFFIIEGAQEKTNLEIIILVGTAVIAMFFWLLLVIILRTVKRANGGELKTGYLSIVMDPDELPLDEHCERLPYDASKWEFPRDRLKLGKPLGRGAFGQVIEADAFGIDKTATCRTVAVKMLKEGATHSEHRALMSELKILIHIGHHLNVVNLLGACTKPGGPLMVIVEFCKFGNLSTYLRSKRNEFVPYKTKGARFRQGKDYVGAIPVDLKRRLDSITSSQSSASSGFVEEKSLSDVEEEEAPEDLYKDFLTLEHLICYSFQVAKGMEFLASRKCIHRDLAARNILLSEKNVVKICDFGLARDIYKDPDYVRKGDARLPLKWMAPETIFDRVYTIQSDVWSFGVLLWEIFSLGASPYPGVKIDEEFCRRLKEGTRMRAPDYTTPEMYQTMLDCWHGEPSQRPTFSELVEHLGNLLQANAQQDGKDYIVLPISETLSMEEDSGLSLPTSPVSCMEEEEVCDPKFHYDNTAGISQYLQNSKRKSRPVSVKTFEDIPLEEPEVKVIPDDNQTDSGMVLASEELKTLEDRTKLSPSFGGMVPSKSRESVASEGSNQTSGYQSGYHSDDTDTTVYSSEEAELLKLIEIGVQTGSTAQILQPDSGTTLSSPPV

Regarding `CC(=O)Oc1c2oc3cc(O)c(O)cc3c2c(OC(C)=O)c2oc3cc(O)c(O)cc3c12` [POLYOZELLIN], the IC50 in the test on HUVEC [1] is 10.2 µM; in test [2], 66 µM. Moreover, the inhibition entry in the test with HUVEC [3] was “inactive”.
Take `CC(=O)CC1(O)C(=O)c2c(oc3cc(O)c(O)cc23)-c2oc3cc(O)c(O)cc3c21` (racemic): the results for the IC50 (in the test on HUVEC [1]; in test [2]) were 21.4 µM and 52 µM, respectively. In addition, the inhibition result in the test with HUVEC [3] is “inactive”.
Turning to `O=C1c2oc3cc(O)c(O)cc3c2C(=O)c2oc3cc(O)c(O)cc3c21`, the IC50 with HUVEC [1] turned out to be 3.4 µM; in test [2], 70 µM. In addition, the inhibition entry in the test on HUVEC [3] was “Dose-dependent effect”. Also, in the test on HUVEC [4], the inhibition result is “Active”.
For the compound `COc1cc2nccc(Oc3ccc(NC(=O)Nc4ccc(F)cc4F)c(F)c3)c2cc1OC`, the IC50 came to 1.4 µM in the test on HUVEC [1] and 2.4 µM in test [2].
As for `O=C1C(=O)c2c(oc3cc(O)c(O)cc23)-c2oc3cc(O)c(O)cc3c21`, the IC50 with HUVEC [1] came to 7.6 µM; in test [2] it was 32 µM. Further, the inhibition result in the test with HUVEC [3] was “Dose-dependent effect”. The inhibition entry with HUVEC [4] was “Active”.

One may read the IC50 as the concentration that gives 50% inhibition.
